pEC50, pIC50: −log10 of the molar value. Blank lines part the entries; values can stand above or below the compound they belong to.
Assays:
[1] = target: T1, Growth hormone secretagogue receptor type 1 (Homo sapiens, UniProt Q92847, D99K); test: Agonist activity at human ghrelin receptor Asp2:20Lys(Asp99) mutant expressed in african green monkey COS7 cells assessed as inhibition of inositol phosphate accumulation; format: functional, cell-based, COS-7
Outline: (§1)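 COS-7 cells transiently transfected (calcium phosphate with chloroquine; receptor cDNA 20 μg/75 cm2, the amount giving maximal basal signaling), labelled one day later for 24 h with 5 μCi myo-[3H]inositol. Preincubated in HEPES buffer pH 7.4 with 10 mm LiCl, 30 min at 37 °C, then exposed to various peptide concentrations, 45 min at 37 °C. Inositol phosphates recovered on anion-exchange resin; duplicates; EC50 by nonlinear regression.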

[2] = target: T2, Growth hormone secretagogue receptor type 1 (Homo sapiens, UniProt Q92847); test: Agonist activity at human ghrelin receptor Asp2:20Asn(Asp99) mutant expressed in african green monkey COS7 cells assessed as inhibition of inositol phosphate accumulation; format: functional, cell-based; details: cos-7; outline: as §1
Target sequence in this assay (Q92847 whole entry, looked up): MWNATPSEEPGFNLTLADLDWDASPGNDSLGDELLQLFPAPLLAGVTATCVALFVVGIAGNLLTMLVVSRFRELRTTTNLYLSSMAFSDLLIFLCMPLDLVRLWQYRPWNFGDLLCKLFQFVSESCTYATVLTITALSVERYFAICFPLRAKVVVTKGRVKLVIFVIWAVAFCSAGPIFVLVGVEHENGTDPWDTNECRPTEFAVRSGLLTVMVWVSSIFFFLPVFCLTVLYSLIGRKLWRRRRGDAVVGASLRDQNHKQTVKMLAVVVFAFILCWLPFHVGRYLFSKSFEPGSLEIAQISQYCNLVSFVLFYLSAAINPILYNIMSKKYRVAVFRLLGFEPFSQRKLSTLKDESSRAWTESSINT

[3] = target: T2, Growth hormone secretagogue receptor type 1; test: Inverse agonist activity at human wild type ghrelin receptor expressed in african green monkey COS7 cells assessed as inhibition of constitutively stimulated inositol phosphate accumulation; format: functional, cell-based, COS-7; outline: as §1
Target sequence in this assay (Q92847 whole entry): as the sequence (Q92847 whole entry, looked up) above

[4] = target: T2, Growth hormone secretagogue receptor type 1; test: Displacement of [35S]MK677 from human ghrelin receptor expressed in african green monkey COS7 cells; format: cell-based, COS-7
Target sequence in this assay (Q92847 whole entry): as the sequence (Q92847 whole entry, looked up) above

[5] = target: T2, Growth hormone secretagogue receptor type 1; test: Inverse agonist activity at human ghrelin receptor expressed in african green monkey COS7 cells assessed as constitutively stimulated inositol phosphate accumulation; format: functional, cell-based, COS-7
Target sequence in this assay (Q92847 whole entry): as the sequence (Q92847 whole entry, looked up) above

[6] = target: T3, Growth hormone secretagogue receptor type 1 (Homo sapiens, UniProt Q92847, Q120A); test: Inverse agonist activity at human ghrelin receptor Gln3:05Ala(Gln120) mutant expressed in african green monkey COS7 cells assessed as inhibition of constitutively stimulated inositol phosphate accumulation; format: functional, cell-based, COS-7; outline: as §1
T3 sequence (Q92847 whole entry Q120A): as the sequence (Q92847 whole entry, looked up) above, with Q120A counted along it

[7] = target: T4, Growth hormone secretagogue receptor type 1 (Homo sapiens, UniProt Q92847, S123A); test: Inverse agonist activity at human ghrelin receptor Ser3:08Ala(Ser123) mutant expressed in african green monkey COS7 cells assessed as inhibition of constitutively stimulated inositol phosphate accumulation; format: functional, cell-based, COS-7; outline: as §1
T4 sequence (Q92847 whole entry S123A): as the sequence (Q92847 whole entry, looked up) above, with S123A counted along it

[8] = target: T5, Growth hormone secretagogue receptor type 1 (Homo sapiens, UniProt Q92847, E124Q); test: Inverse agonist activity at human ghrelin receptor Glu3:09Gln(Glu124) mutant expressed in african green monkey COS7 cells assessed as inhibition of constitutively stimulated inositol phosphate accumulation; format: functional, cell-based, COS-7; outline: as §1
T5 sequence (Q92847 whole entry E124Q): as the sequence (Q92847 whole entry, looked up) above, with E124Q counted along it

[9] = target: T6, Growth hormone secretagogue receptor type 1 (Homo sapiens, UniProt Q92847, S174A); test: Inverse agonist activity at human ghrelin receptor Ser4:16Ala(Ser174) mutant expressed in african green monkey COS7 cells assessed as inhibition of constitutively stimulated inositol phosphate accumulation; format: functional, cell-based, COS-7; outline: as §1
T6 sequence (Q92847 whole entry S174A): as the sequence (Q92847 whole entry, looked up) above, with S174A counted along it

[10] = target: T7, Growth hormone secretagogue receptor type 1 (Homo sapiens, UniProt Q92847, M213A); test: Inverse agonist activity at human ghrelin receptor Met5:05Ala(Met213) mutant expressed in african green monkey COS7 cells assessed as inhibition of constitutively stimulated inositol phosphate accumulation; format: functional, cell-based, COS-7; outline: as §1
T7 sequence (Q92847 whole entry M213A): as the sequence (Q92847 whole entry, looked up) above, with M213A counted along it

[11] = target: T8, Growth hormone secretagogue receptor type 1 (Homo sapiens, UniProt Q92847, V216A); test: Inverse agonist activity at human ghrelin receptor Val5:08Ala(Val216) mutant expressed in african green monkey COS7 cells assessed as inhibition of constitutively stimulated inositol phosphate accumulation; format: functional, cell-based, COS-7; outline: as §1
T8 sequence (Q92847 whole entry V216A): as the sequence (Q92847 whole entry, looked up) above, with V216A counted along it

[12] = target: T9, Growth hormone secretagogue receptor type 1 (Homo sapiens, UniProt Q92847, S217A); test: Inverse agonist activity at human ghrelin receptor Ser5:09Ala(Ser217) mutant expressed in african green monkey COS7 cells assessed as inhibition of constitutively stimulated inositol phosphate accumulation; format: functional, cell-based, COS-7; outline: as §1
T9 sequence (Q92847 whole entry S217A): as the sequence (Q92847 whole entry, looked up) above, with S217A counted along it

[13] = target: T10, Growth hormone secretagogue receptor type 1 (Homo sapiens, UniProt Q92847, F220A); test: Inverse agonist activity at human ghrelin receptor Phe5:12Ala(Phe220) mutant expressed in african green monkey COS7 cells assessed as inhibition of constitutively stimulated inositol phosphate accumulation; format: functional, cell-based, COS-7; outline: as §1
T10 sequence (Q92847 whole entry F220A): as the sequence (Q92847 whole entry, looked up) above, with F220A counted along it

[14] = target: T11, Growth hormone secretagogue receptor type 1 (Homo sapiens, UniProt Q92847, R283Q); test: Inverse agonist activity at human ghrelin receptor Arg6:20Gln(Arg283) mutant expressed in african green monkey COS7 cells assessed as inhibition of constitutively stimulated inositol phosphate accumulation; format: functional, cell-based, COS-7; outline: as §1
T11 sequence (Q92847 whole entry R283Q): as the sequence (Q92847 whole entry, looked up) above, with R283Q counted along it

[15] = target: T12, Growth hormone secretagogue receptor type 1 (Homo sapiens, UniProt Q92847, N305A); test: Inverse agonist activity at human ghrelin receptor Asn7:02Ala(Asn305) mutant expressed in african green monkey COS7 cells assessed as inhibition of constitutively stimulated inositol phosphate accumulation; format: functional, cell-based, COS-7; outline: as §1
T12 sequence (Q92847 whole entry N305A): as the sequence (Q92847 whole entry, looked up) above, with N305A counted along it

[16] = target: T2, Growth hormone secretagogue receptor type 1; test: Inverse agonist activity at human ghrelin receptor Phe7:06Leu(Phe306) mutant expressed in african green monkey COS7 cells assessed as inhibition of constitutively stimulated inositol phosphate accumulation; format: functional, cell-based; details: cos-7; outline: as §1
Target sequence in this assay (Q92847 whole entry, looked up): as the sequence (Q92847 whole entry, looked up) above

[17] = target: T13, Growth hormone secretagogue receptor type 1 (Homo sapiens, UniProt Q92847, F312A); test: Inverse agonist activity at human ghrelin receptor Phe7:09Ala(Phe312) mutant expressed in african green monkey COS7 cells assessed as inhibition of constitutively stimulated inositol phosphate accumulation; format: functional, cell-based, COS-7; outline: as §1
T13 sequence (Q92847 whole entry F312A): as the sequence (Q92847 whole entry, looked up) above, with F312A counted along it

[18] = target: T14, Growth hormone secretagogue receptor type 1 (Homo sapiens, UniProt Q92847, F119S); test: Agonist activity at human ghrelin receptor Phe3:04Ser(phe119) mutant expressed in african green monkey COS7 cells assessed as stimulation of constitutively stimulated inositol phosphate accumulation
T14 sequence (Q92847 whole entry F119S): as the sequence (Q92847 whole entry, looked up) above, with F119S counted along it

[19] = target: T15, Growth hormone secretagogue receptor type 1 (Homo sapiens, UniProt Q92847, I178A); test: Agonist activity at human ghrelin receptor Ile4:20Ala(Ile178) mutant expressed in african green monkey COS7 cells assessed as stimulation of constitutively stimulated inositol phosphate accumulation
T15 sequence (Q92847 whole entry I178A): as the sequence (Q92847 whole entry, looked up) above, with I178A counted along it

[20] = target: T2, Growth hormone secretagogue receptor type 1; test: Agonist activity at human wild type ghrelin receptor expressed in african green monkey COS7 cells assessed as stimulation of constitutively stimulated inositol phosphate accumulation; format: functional, cell-based, COS-7
Outline: (§2)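 COS-7 cells transiently transfected (calcium phosphate with chloroquine, cDNA amount giving maximal basal signaling, 20 μg/75 cm2). After 1 day, labeled 24 h with 5 μCi myo-[3H]inositol. Washed in HEPES buffer pH 7.4, preincubated 30 min at 37 °C with 10 mM LiCl, then exposed to peptide concentrations for 45 min at 37 °C. Formic acid extraction, anion-exchange purification. Duplicate determinations. EC50 by nonlinear regression.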
Target sequence in this assay (Q92847 whole entry): as the sequence (Q92847 whole entry, looked up) above

[21] = target: T2, Growth hormone secretagogue receptor type 1; test: Agonist activity at human ghrelin receptor Asp2:20Asn(Asp99) mutant expressed in african green monkey COS7 cells assessed as stimulation of constitutively stimulated inositol phosphate accumulation; format: functional, cell-based; details: cos-7; outline: as §2
Target sequence in this assay (Q92847 whole entry, looked up): as above

[22] = target: T1, Growth hormone secretagogue receptor type 1; test: Agonist activity at human ghrelin receptor Asp2:20Lys(Asp99) mutant expressed in african green monkey COS7 cells assessed as stimulation of constitutively stimulated inositol phosphate accumulation; format: functional, cell-based, COS-7; outline: as §2
[23] = target: T14, Growth hormone secretagogue receptor type 1; test: Agonist activity at human ghrelin receptor Phe3:04Ser(phe119) mutant expressed in african green monkey COS7 cells assessed as stimulation of constitutively stimulated inositol phosphate accumulation; format: functional, cell-based, COS-7; outline: as §2
[24] = target: T3, Growth hormone secretagogue receptor type 1; test: Agonist activity at human ghrelin receptor Gln3:05Ala(Gln120) mutant expressed in african green monkey COS7 cells assessed as stimulation of constitutively stimulated inositol phosphate accumulation; format: functional, cell-based, COS-7; outline: as §2
[25] = target: T5, Growth hormone secretagogue receptor type 1; test: Agonist activity at human ghrelin receptor Glu3:09Gln(Glu124) mutant expressed in african green monkey COS7 cells assessed as stimulation of constitutively stimulated inositol phosphate accumulation; format: functional, cell-based, COS-7; outline: as §2
[26] = target: T6, Growth hormone secretagogue receptor type 1; test: Agonist activity at human ghrelin receptor Ser4:16Ala(Ser174) mutant expressed in african green monkey COS7 cells assessed as stimulation of constitutively stimulated inositol phosphate accumulation; format: functional, cell-based, COS-7; outline: as §2
[27] = target: T15, Growth hormone secretagogue receptor type 1; test: Agonist activity at human ghrelin receptor Ile4:20Ala(Ile178) mutant expressed in african green monkey COS7 cells assessed as stimulation of constitutively stimulated inositol phosphate accumulation; format: functional, cell-based, COS-7; outline: as §2
[28] = target: T7, Growth hormone secretagogue receptor type 1; test: Agonist activity at human ghrelin receptor Met5:05Ala(Met213) mutant expressed in african green monkey COS7 cells assessed as stimulation of constitutively stimulated inositol phosphate accumulation; format: functional, cell-based, COS-7; outline: as §2
[29] = target: T8, Growth hormone secretagogue receptor type 1; test: Agonist activity at human ghrelin receptor Val5:08Ala(Val216) mutant expressed in african green monkey COS7 cells assessed as stimulation of constitutively stimulated inositol phosphate accumulation; format: functional, cell-based, COS-7; outline: as §2
[30] = target: T9, Growth hormone secretagogue receptor type 1; test: Agonist activity at human ghrelin receptor Ser5:09Ala(Ser217) mutant expressed in african green monkey COS7 cells assessed as stimulation of constitutively stimulated inositol phosphate accumulation; format: functional, cell-based, COS-7; outline: as §2
[31] = target: T10, Growth hormone secretagogue receptor type 1; test: Agonist activity at human ghrelin receptor Phe5:12Ala(Phe220) mutant expressed in african green monkey COS7 cells assessed as stimulation of constitutively stimulated inositol phosphate accumulation; format: functional, cell-based, COS-7; outline: as §2
[32] = target: Growth hormone secretagogue receptor type 1 (Homo sapiens, UniProt Q92847, F279A); test: Agonist activity at human ghrelin receptor Phe6:16Ala(Phe279) mutant expressed in african green monkey COS7 cells assessed as stimulation of constitutively stimulated inositol phosphate accumulation; format: functional, cell-based, COS-7; outline: as §2
Chain of Growth hormone secretagogue receptor type 1 (Homo sapiens, UniProt Q92847, F279A) (Q92847 whole entry F279A): as the sequence (Q92847 whole entry, looked up) above, with F279A counted along it

[33] = target: T11, Growth hormone secretagogue receptor type 1; test: Agonist activity at human ghrelin receptor Arg6:20Gln(Arg283) mutant expressed in african green monkey COS7 cells assessed as stimulation of constitutively stimulated inositol phosphate accumulation; format: functional, cell-based, COS-7; outline: as §2
[34] = target: T12, Growth hormone secretagogue receptor type 1; test: Agonist activity at human ghrelin receptor Asn7:02Ala(Asn305) mutant expressed in african green monkey COS7 cells assessed as stimulation of constitutively stimulated inositol phosphate accumulation; format: functional, cell-based, COS-7; outline: as §2
[35] = target: T2, Growth hormone secretagogue receptor type 1; test: Agonist activity at human ghrelin receptor Phe7:06Leu(Phe306) mutant expressed in african green monkey COS7 cells assessed as stimulation of constitutively stimulated inositol phosphate accumulation; format: functional, cell-based; details: cos-7; outline: as §2
Target sequence in this assay (Q92847 whole entry, looked up): as the sequence (Q92847 whole entry, looked up) above

[36] = target: T13, Growth hormone secretagogue receptor type 1; test: Agonist activity at human ghrelin receptor Phe7:09Ala(Phe312) mutant expressed in african green monkey COS7 cells assessed as stimulation of constitutively stimulated inositol phosphate accumulation; format: functional, cell-based, COS-7; outline: as §2
[37] = target: T4, Growth hormone secretagogue receptor type 1; test: Inverse agonist activity at human ghrelin receptor Ser3:08Ala(Ser123) mutant expressed in african green monkey COS7 cells assessed as inhibition of constitutively stimulated inositol phosphate accumulation

T1 sequence (Q92847 whole entry D99K): as the sequence (Q92847 whole entry, looked up) above, with D99K counted along it

pIC50 [1]: < 6.00
pIC50 [2]: < 6.00
pIC50 [3]: 7.49
pIC50 [4]: 7.89
pIC50 [5]: 7.44
pIC50 [6]: < 6.00
pIC50 [7]: 7.68
pIC50 [8]: < 6.00
pIC50 [9]: 8.59
pIC50 [10]: 7.54
pIC50 [11]: 7.57
pIC50 [12]: 7.08
pIC50 [13]: 7.72
pIC50 [14]: < 6.00
pIC50 [15]: 7.21
pIC50 [16]: < 6.00
pIC50 [17]: < 6.00
pEC50 [18]: 7.22
pEC50 [19]: 7.37
Structure (SMILES): CC(C)C[C@H](NC(=O)[C@H](CC(C)C)NC(=O)[C@@H](Cc1c[nH]c2ccccc12)NC(=O)[C@H](Cc1ccccc1)NC(=O)[C@@H](Cc1c[nH]c2ccccc12)NC(=O)[C@@H](N)CCCCN)C(N)=O

pIC50 [4]: 6.68
pIC50 [5]: 6.95
Structure (SMILES): CC(C)C[C@H](NC(=O)[C@H](CC(C)C)NC(=O)[C@@H](Cc1c[nH]c2ccccc12)NC(=O)[C@H](Cc1ccccc1)NC(=O)[C@@H](Cc1c[nH]c2ccccc12)NC(=O)[C@@H](CCCNC(=N)N)NC(=O)[C@H]1CCCN1C(=O)[C@@H](N)CC(=O)O)C(N)=O

pIC50 [20]: 7.82
pIC50 [21]: < 6.00
pIC50 [22]: < 6.00
pIC50 [23]: 7.39
pIC50 [24]: < 6.00
pIC50 [25]: < 6.00
pIC50 [26]: 8.21
pIC50 [27]: 6.80
pIC50 [28]: 9.46
pIC50 [29]: < 6.00
pIC50 [30]: 7.85
pIC50 [31]: < 6.00
pIC50 [32]: < 6.00
pIC50 [33]: < 6.00
pIC50 [34]: 7.82
pIC50 [35]: 7.09
pIC50 [36]: < 6.00
pIC50 [4]: 7.28
pIC50 [5]: 7.82
pIC50 [37]: 7.55
Structure (SMILES): CC(C)C[C@H](NC(=O)[C@H](CC(C)C)NC(=O)[C@@H](Cc1c[nH]c2ccccc12)NC(=O)[C@H](Cc1ccccc1)NC(=O)[C@@H](Cc1c[nH]c2ccccc12)NC(=O)[C@H](C)N)C(N)=O

— ChEMBL document CHEMBL1156448, “Identification of an efficacy switch region in the ghrelin receptor responsible for interchange between agonism and inverse agonism” (J Biol Chem, 2007)
